These results are taken from ChEMBL document CHEMBL4823270, “A first-in-class anticancer dual HDAC2/FAK inhibitors bearing hydroxamates/benzamides capped by pyridinyl-1,2,4-triazoles” (Eur J Med Chem, 2021).

As usually defined, the IC50 is the concentration that gives 50% inhibition.

Activity calls are given as the source filed them. No cut-off for these calls is given here.

One test has as its system HCT-116. Kind of test: Growth inhibition of human HCT-116 cells at 10 uM incubated for 24 hrs by MTT assay relative to control. The note with it: read-out: GI. Format: functional. The gist of the method: (§1)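 Cells seeded at 1 × 10^4 per well, cultured overnight, then exposed to 10 μM compound or DMSO (negative control) for 24 h. After a PBS wash, MTT (2 mg/ml) was added for 4 h at 37°C and formazan dissolved in DMSO. OD read at 570 nm. Growth inhibition = 1 − (OD treated/OD control); at least three independent experiments.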
On the technique in general: Tetrazolium dyes change colour on reduction, which living cells bring about.

Test [1] concerns A498. In words: Growth inhibition of human A498 cells at 10 uM incubated for 24 hrs by MTT assay relative to control. The following applies: read-out: GI. Format: functional. The method, boiled down: as §1
Another test relates to CAKI-1. In words: Growth inhibition of human CAKI-1 cells at 10 uM incubated for 24 hrs by MTT assay relative to control. The note with it: read-out: GI. The format is functional. The method, boiled down: as §1
Test [2] relates to A498. Kind of test: Antiproliferative activity against human A498 cells assessed as cell growth inhibition incubated for 24 hrs by MTT assay. Format: functional, cell-based. The following applies: A498, 24 h.
In a further test the target is Histone deacetylase 3 (Homo sapiens, UniProt O15379). In words: Inhibition of human full-length recombinant HDAC3 preincubated for 5 mins followed by HDAC substrate addition and further incubated for 45 mins by fluorescence microplate reader assay.
Sequence of Histone deacetylase 3 (O15379 whole entry): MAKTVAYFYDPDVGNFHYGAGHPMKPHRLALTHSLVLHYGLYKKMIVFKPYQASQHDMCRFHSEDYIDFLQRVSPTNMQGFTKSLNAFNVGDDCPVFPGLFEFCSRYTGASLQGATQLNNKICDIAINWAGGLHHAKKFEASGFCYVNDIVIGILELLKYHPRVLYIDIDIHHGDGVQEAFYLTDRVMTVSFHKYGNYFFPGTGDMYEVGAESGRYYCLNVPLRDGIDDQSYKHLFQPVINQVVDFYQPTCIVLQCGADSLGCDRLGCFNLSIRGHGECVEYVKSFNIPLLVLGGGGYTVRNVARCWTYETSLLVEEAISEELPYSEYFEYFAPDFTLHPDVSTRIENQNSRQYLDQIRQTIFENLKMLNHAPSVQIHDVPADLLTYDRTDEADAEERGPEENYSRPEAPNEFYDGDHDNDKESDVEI
For another test, the target named is T1, Histone deacetylase 8 (Homo sapiens, UniProt Q9BY41).
T1 sequence (Q9BY41 whole entry): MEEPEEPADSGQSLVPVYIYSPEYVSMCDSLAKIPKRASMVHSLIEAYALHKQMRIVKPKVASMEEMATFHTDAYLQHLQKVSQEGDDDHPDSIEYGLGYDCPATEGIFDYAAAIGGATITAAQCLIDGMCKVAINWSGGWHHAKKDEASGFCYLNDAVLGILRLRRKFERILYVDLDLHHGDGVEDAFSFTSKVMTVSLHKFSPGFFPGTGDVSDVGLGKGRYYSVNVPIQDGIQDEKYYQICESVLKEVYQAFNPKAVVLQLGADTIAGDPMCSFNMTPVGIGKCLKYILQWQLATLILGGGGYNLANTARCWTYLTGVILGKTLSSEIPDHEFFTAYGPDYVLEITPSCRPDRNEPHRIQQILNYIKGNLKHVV
In words: Inhibition of human full-length recombinant C-terminal His-tagged HDAC8 expressed in baculovirus infected Sf9 insect cells preincubated for 5 mins followed by HDAC substrate addition and further incubated for 45 mins by fluorescence microplate reader assay.

Test [3] has as its target T2, Histone deacetylase 2 (Homo sapiens, UniProt Q92769). In words: Inhibition of HDAC2 in human A498 cells assessed as reduction in HDAC2 expression by Western blot analysis. The format is cell-based. The gist of the method: (§2)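 40 μg protein (Bradford) resolved by SDS-PAGE, transferred to PVDF, blocked 1 h in milk or BSA. Primary antibody overnight, HRP secondary 1 h, ECL detection; β-actin as loading control.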
Background: A western blot detects proteins with antibodies after separation by electrophoresis.

Test [4] concerns the target T2, Histone deacetylase 2. Kind of test: Inhibition of HDAC2 in human CAKI-1 cells assessed as reduction in HDAC2 expression by Western blot analysis. Format: cell-based. The method, boiled down:
as §2

Test [5] concerns the target T3, Focal adhesion kinase 1 (Homo sapiens, UniProt Q05397). In words: Inhibition of FAK in human CAKI-1 cells assessed as reduction in FAK phosphorylation by Western blot analysis. The format is cell-based. The method, boiled down: as §2
For test [6], the system named is A498. Kind of test: Induction of apoptosis in human A498 cells at 0.75 to 1.5 uM measured after 24 hrs by Annexin-V/propidium iodide staining based flow cytometry relative to control. The following applies: dose 0.75-1.5 µM. Format: functional. The gist of the method:
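Cells in supplemented medium with 10% FBS at 37 °C, 5% CO2, exposed to 0.75 or 1.5 μM compound, or DMSO as negative control, for 24 h. Apoptosis assessed by annexin V/PI staining per kit instructions, then flow cytometry; apoptotic cell percentage quantified against control.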

For test [7], the target named is T3, Focal adhesion kinase 1. Kind of test: Inhibition of FAK in human A498 cells assessed as reduction in FAK phosphorylation pretreated for 12 weeks followed by treatment for last 24 hrs by Western blot analysis. Format: cell-based. The note with it: time 85.0 day.
In test [8] the test system is A498. Kind of test: Induction of apoptosis in human A498 cells assessed as activation of caspase-3 measured after 24 hrs by ELISA relative to control. Format: functional. The gist of the method:
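A-498 lysates were assayed for active caspase-3 protein by ELISA. Samples or standards were incubated 2 h at room temperature, then caspase-3 (active) detection antibody for 1 h, anti-rabbit IgG-HRP for 30 min, and chromogen for 30 min. After the stop solution, the plate was read and values were taken from a fitted standard curve in pg/ml versus a negative control.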

T2 sequence (Q92769 whole entry): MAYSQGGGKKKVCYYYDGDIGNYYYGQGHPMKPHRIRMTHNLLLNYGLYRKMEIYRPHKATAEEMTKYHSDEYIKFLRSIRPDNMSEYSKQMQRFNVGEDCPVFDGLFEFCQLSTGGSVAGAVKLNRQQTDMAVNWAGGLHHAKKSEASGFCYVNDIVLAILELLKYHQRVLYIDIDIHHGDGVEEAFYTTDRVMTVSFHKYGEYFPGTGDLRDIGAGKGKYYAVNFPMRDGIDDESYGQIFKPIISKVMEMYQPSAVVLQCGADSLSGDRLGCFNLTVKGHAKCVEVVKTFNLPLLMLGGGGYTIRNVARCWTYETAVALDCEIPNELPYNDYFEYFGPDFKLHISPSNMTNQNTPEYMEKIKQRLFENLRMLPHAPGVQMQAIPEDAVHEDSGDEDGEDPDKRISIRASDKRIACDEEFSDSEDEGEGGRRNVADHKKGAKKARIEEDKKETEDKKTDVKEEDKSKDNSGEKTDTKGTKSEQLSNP
T3 sequence (Q05397 2-1052 limits assumed): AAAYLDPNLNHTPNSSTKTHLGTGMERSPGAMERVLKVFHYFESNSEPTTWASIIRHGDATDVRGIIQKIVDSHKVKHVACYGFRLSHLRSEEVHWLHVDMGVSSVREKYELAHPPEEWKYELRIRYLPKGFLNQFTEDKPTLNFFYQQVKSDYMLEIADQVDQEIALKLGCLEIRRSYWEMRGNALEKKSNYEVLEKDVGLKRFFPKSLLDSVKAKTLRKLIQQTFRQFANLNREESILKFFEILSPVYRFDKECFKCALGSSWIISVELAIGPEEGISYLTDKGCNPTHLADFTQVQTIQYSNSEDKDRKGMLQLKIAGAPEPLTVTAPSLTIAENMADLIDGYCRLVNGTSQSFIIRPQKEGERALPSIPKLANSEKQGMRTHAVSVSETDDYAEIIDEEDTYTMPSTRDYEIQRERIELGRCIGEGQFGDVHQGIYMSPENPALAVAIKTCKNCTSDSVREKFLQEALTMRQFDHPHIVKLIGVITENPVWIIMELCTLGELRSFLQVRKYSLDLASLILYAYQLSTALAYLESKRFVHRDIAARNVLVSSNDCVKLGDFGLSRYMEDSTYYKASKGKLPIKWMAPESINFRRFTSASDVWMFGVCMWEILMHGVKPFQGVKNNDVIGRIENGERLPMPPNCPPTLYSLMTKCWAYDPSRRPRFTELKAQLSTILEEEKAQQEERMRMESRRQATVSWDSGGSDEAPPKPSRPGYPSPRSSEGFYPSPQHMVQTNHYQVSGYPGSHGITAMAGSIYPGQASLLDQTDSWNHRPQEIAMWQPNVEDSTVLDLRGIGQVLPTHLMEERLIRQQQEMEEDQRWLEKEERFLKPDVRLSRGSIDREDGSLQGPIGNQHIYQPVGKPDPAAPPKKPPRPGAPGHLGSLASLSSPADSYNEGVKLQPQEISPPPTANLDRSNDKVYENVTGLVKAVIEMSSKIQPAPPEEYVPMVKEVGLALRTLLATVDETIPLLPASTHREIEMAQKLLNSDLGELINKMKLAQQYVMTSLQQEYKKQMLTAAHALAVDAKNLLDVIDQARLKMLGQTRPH

Regarding `Cn1c(SCCCCCC(=O)NO)nnc1-c1ccncc1`, the figures for the inhibition of growth at 10 µM in the test with HCT-116, in the test on A498 [1] and in the test on CAKI-1 were 60.1%, 99.8% and 98.1%, respectively. Besides, the IC50 with A498 [2] was determined as 950 nM; at Histone deacetylase 3, 3.41 µM; on Histone deacetylase 8, 7.1 µM. The inhibition result on Histone deacetylase 2 [3], at Histone deacetylase 2 [4], on Focal adhesion kinase 1 [5] and on Focal adhesion kinase 1 [7] was “Active” throughout. Also, the Activity in the test with A498 [6] is given as 50%. The “fold change (FC)” value with A498 [8] amounted to 11.
